Results published in ChEMBL document CHEMBL1155932, “False positives in a reporter gene assay: identification and synthesis of substituted N-pyridin-2-ylbenzamides as competitive inhibitors of firefly luciferase” (J Med Chem, 2008).

T1: Luciferin 4-monooxygenase (Luciola lateralis) (UniProt Q01158)
T1 sequence (whole entry): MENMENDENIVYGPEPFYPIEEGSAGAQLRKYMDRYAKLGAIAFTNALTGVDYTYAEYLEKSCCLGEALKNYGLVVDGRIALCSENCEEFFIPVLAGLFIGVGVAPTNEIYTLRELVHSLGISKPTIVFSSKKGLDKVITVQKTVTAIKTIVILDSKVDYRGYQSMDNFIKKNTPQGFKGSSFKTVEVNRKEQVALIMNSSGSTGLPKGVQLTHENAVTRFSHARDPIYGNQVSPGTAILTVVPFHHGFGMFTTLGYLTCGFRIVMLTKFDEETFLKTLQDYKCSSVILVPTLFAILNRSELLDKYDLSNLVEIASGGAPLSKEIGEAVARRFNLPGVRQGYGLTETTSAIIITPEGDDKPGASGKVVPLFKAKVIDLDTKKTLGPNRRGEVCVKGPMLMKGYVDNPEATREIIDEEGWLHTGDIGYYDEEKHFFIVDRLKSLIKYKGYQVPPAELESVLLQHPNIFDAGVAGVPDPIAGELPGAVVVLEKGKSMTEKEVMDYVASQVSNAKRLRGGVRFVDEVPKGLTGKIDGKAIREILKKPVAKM

T2: Luciferin 4-monooxygenase (Luciola lateralis, UniProt Q01158)
T2 sequence (Q01158 whole entry): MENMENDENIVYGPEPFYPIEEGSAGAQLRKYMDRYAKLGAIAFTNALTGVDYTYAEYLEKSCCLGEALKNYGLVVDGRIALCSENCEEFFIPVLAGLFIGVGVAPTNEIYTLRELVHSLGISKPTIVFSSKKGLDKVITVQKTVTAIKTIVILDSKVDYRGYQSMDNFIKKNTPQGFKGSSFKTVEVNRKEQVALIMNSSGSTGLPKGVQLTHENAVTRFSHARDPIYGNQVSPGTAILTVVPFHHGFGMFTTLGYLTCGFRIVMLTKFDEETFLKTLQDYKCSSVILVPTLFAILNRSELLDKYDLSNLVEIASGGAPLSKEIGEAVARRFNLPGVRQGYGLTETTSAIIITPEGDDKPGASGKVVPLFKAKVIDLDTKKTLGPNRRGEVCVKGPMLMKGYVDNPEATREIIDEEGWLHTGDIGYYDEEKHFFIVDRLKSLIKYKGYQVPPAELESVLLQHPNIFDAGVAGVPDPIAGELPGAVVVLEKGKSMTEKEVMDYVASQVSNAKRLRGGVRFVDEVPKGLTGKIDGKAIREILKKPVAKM


Substrate: O=C(Nc1ccc2ccccc2n1)c1ccccc1
Details: Aquatica lateralis; 1 uM

| Molecule | Km | Vmax |
| --- | --- | --- |
| Luciferin 4-monooxygenase (Luciola lateralis), Q01158 (protein) MENMENDENIVYGPEPFYPIEEGSAGAQLRKYMDRYAKLGAIAFTNALTGVDYTYAEYLEKSCCLGEALKNYGLVVDGRIALCSENCEEFFIPVLAGLFIGVGVAPTNEIYTLRELVHSLGISKPTIVFSSKKGLDKVITVQKTVTAIKTIVILDSKVDYRGYQSMDNFIKKNTPQGFKGSSFKTVEVNRKEQVALIMNSSGSTGLPKGVQLTHENAVTRFSHARDPIYGNQVSPGTAILTVVPFHHGFGMFTTLGYLTCGFRIVMLTKFDEETFLKTLQDYKCSSVILVPTLFAILNRSELLDKYDLSNLVEIASGGAPLSKEIGEAVARRFNLPGVRQGYGLTETTSAIIITPEGDDKPGASGKVVPLFKAKVIDLDTKKTLGPNRRGEVCVKGPMLMKGYVDNPEATREIIDEEGWLHTGDIGYYDEEKHFFIVDRLKSLIKYKGYQVPPAELESVLLQHPNIFDAGVAGVPDPIAGELPGAVVVLEKGKSMTEKEVMDYVASQVSNAKRLRGGVRFVDEVPKGLTGKIDGKAIREILKKPVAKM | 53 µM | 95% |

Substrate: O=C(Nc1ccc2ccccc2n1)c1ccccc1
Details: Aquatica lateralis; 0.1 uM

| Molecule | Km | Vmax |
| --- | --- | --- |
| Luciferin 4-monooxygenase (Luciola lateralis), Q01158 (protein) MENMENDENIVYGPEPFYPIEEGSAGAQLRKYMDRYAKLGAIAFTNALTGVDYTYAEYLEKSCCLGEALKNYGLVVDGRIALCSENCEEFFIPVLAGLFIGVGVAPTNEIYTLRELVHSLGISKPTIVFSSKKGLDKVITVQKTVTAIKTIVILDSKVDYRGYQSMDNFIKKNTPQGFKGSSFKTVEVNRKEQVALIMNSSGSTGLPKGVQLTHENAVTRFSHARDPIYGNQVSPGTAILTVVPFHHGFGMFTTLGYLTCGFRIVMLTKFDEETFLKTLQDYKCSSVILVPTLFAILNRSELLDKYDLSNLVEIASGGAPLSKEIGEAVARRFNLPGVRQGYGLTETTSAIIITPEGDDKPGASGKVVPLFKAKVIDLDTKKTLGPNRRGEVCVKGPMLMKGYVDNPEATREIIDEEGWLHTGDIGYYDEEKHFFIVDRLKSLIKYKGYQVPPAELESVLLQHPNIFDAGVAGVPDPIAGELPGAVVVLEKGKSMTEKEVMDYVASQVSNAKRLRGGVRFVDEVPKGLTGKIDGKAIREILKKPVAKM | 16 µM | 96% |

Target: T1, Luciferin 4-monooxygenase (Luciola lateralis)
Assay: Inhibition of firefly luciferase activity at 10 uM
Details: Aquatica lateralis
Method in brief: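 Single 10 µM inhibitor concentration against 32 pM firefly luciferase with 50 µM D-luciferin and 90 µM ATP, pH 7.8 glycine-Tris buffers containing MgSO4 and EDTA. 30 min incubation in the dark at room temperature, then luminescence read. Percent inhibition from n = 2 experiments in duplicate.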

| Molecule | inhibition |
| --- | --- |
| CC(C)Oc1ccc(-c2ccc(NC(=O)c3ccccc3)nc2)cc1 | 38% |
| c1ccc(CNc2ccc(-c3ccccc3)cn2)cc1 | 20% |
| CN(C)c1ccc(-c2ccc(NC(=O)c3ccccc3)nc2)cc1 | 14% |
| O=C(Nc1ccc(-c2ccc(C(F)(F)F)cc2)cn1)c1ccccc1 | 39% |
| O=C(Nc1ccc(-c2ccccc2)cn1)c1ccc(Cl)cc1 | 0% |
| CCCC(=O)Nc1ccc(-c2ccccc2)cn1 | 22% |
| COc1ccc(C(=O)Nc2ccc(-c3ccccc3)cn2)c(OC)c1 | 26% |
| O=C(Nc1ccccc1)Nc1ccc(-c2ccccc2)cn1 | 20% |
| O=C(Nc1ccc(-c2ccccc2)cn1)c1ccc(Cl)c(Cl)c1 | 13% |
| CN(C)c1ccc(C(=O)Nc2ccc(-c3ccccc3)cn2)cc1 | 35% |
| O=C(Nc1cccc(-c2ccccc2)n1)c1ccccc1 | 30% |
| O=C(Nc1ccc(-c2cccc(Cl)c2)cn1)c1ccccc1 | 38% |
| Cc1ccc(C(=O)Nc2ccc(-c3ccccc3)cn2)cc1 | 18% |
| O=C(Nc1ccc(-c2ccccc2)cn1)Oc1ccccc1 | 0% |
| CC(C)Oc1ccc(C(=O)Nc2ccc(-c3ccccc3)cn2)cc1 | 12% |
| O=C(Nc1ccc(-c2ccc(Cl)c(Cl)c2)cn1)c1ccccc1 | 4% |
| COc1ccc(C(=O)Nc2ccc(-c3ccccc3)cn2)cc1 | 28% |
| O=C(Nc1ccccn1)c1ccccc1 | 27% |
| Cc1ccc(-c2ccc(NC(=O)c3ccccc3)nc2)cc1 | 51% |
| CC(C)(C)c1ccc(-c2ccc(NC(=O)c3ccccc3)nc2)cc1 | 49% |

Target: T2, Luciferin 4-monooxygenase
Assay: Inhibition of firefly luciferase activity
Design: species or system Aquatica lateralis
Details: not given
Method in brief: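 Firefly luciferase (32 pM) in glycine-Tris buffer with EDTA and MgSO4, pH 7.8; substrates 50 µM D-luciferin and 90 µM ATP in glycine-Tris/MgSO4/EDTA/0.1% BSA/azide buffer, pH 7.8. Inhibitor tested at 11 concentrations; 30 min dark incubation, room temperature; luminescence counted. Nonspecific activity defined with 100 µM reference inhibitor. IC50 ± SEM from three experiments in duplicate.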

| Molecule | IC50 |
| --- | --- |
| Cc1ccc(NC(=O)c2ccccc2)nc1 | 6400 nM |
| Nc1ccc(C(=O)Nc2ccc(-c3ccccc3)cn2)cc1 | 1200 nM |
| O=C(Nc1ccc(-c2ccccc2)cn1)C1CCCCC1 | 2400 nM |
| O=C(Nc1ccc(-c2ccccc2)cn1)c1ccccc1 | 69 nM |
| COc1ccc(C(=O)Nc2ccc(C)cn2)c(OC)c1 | 610 nM |
| O=C(Nc1ccc2ccccc2n1)c1ccccc1 | 1700 nM |
| O=C(Nc1ccc(-c2ccccc2)cn1)c1cccc(Cl)c1 | 160 nM |
| O=C(Nc1ccc(-c2ccc(Cl)cc2)cn1)c1ccccc1 | 560 nM |
| COc1ccc(-c2ccc(NC(=O)c3ccccc3)nc2)cc1 | 310 nM |

Substrate: O=C(Nc1ccc2ccccc2n1)c1ccccc1
Details: Aquatica lateralis; 1 uM
Remark: another data set of the same source

| Molecule | Km | Vmax |
| --- | --- | --- |
| Luciferin 4-monooxygenase (Luciola lateralis), Q01158 (protein) MENMENDENIVYGPEPFYPIEEGSAGAQLRKYMDRYAKLGAIAFTNALTGVDYTYAEYLEKSCCLGEALKNYGLVVDGRIALCSENCEEFFIPVLAGLFIGVGVAPTNEIYTLRELVHSLGISKPTIVFSSKKGLDKVITVQKTVTAIKTIVILDSKVDYRGYQSMDNFIKKNTPQGFKGSSFKTVEVNRKEQVALIMNSSGSTGLPKGVQLTHENAVTRFSHARDPIYGNQVSPGTAILTVVPFHHGFGMFTTLGYLTCGFRIVMLTKFDEETFLKTLQDYKCSSVILVPTLFAILNRSELLDKYDLSNLVEIASGGAPLSKEIGEAVARRFNLPGVRQGYGLTETTSAIIITPEGDDKPGASGKVVPLFKAKVIDLDTKKTLGPNRRGEVCVKGPMLMKGYVDNPEATREIIDEEGWLHTGDIGYYDEEKHFFIVDRLKSLIKYKGYQVPPAELESVLLQHPNIFDAGVAGVPDPIAGELPGAVVVLEKGKSMTEKEVMDYVASQVSNAKRLRGGVRFVDEVPKGLTGKIDGKAIREILKKPVAKM | 3.8 µM | 56% |
